Series [1] relates to Saccharomyces cerevisiae. The experiment in a line: Minimum growth-inhibitory concentration against Saccharomyces cerevisiae ATCC 9763 by agar dilution method by the suspension of a fungi containing ~5 x 10e (7) cells/mL. Type of series: functional. In a few lines: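 Agar dilution on Sabouraud–dextrose agar plates with graded compound concentrations. A loopful of yeast suspension (about 5 × 10⁷ cells/mL) was streaked on the surface. Plates were incubated at 30 °C for 3 days. MIC is the lowest concentration with no detectable growth.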
On the technique in general: In agar dilution the substance is mixed into plates at graded concentrations.

In series [2] the target is T1, ATP-dependent translocase ABCB1 (Homo sapiens, UniProt P08183). The experiment in a line: Direct comparison of the antifungal activities with the relative Pgp-inhibitory potencies, calculated by comparing ug/mL IC50(or IC20). The class given is functional.
T1 sequence (P08183 whole entry): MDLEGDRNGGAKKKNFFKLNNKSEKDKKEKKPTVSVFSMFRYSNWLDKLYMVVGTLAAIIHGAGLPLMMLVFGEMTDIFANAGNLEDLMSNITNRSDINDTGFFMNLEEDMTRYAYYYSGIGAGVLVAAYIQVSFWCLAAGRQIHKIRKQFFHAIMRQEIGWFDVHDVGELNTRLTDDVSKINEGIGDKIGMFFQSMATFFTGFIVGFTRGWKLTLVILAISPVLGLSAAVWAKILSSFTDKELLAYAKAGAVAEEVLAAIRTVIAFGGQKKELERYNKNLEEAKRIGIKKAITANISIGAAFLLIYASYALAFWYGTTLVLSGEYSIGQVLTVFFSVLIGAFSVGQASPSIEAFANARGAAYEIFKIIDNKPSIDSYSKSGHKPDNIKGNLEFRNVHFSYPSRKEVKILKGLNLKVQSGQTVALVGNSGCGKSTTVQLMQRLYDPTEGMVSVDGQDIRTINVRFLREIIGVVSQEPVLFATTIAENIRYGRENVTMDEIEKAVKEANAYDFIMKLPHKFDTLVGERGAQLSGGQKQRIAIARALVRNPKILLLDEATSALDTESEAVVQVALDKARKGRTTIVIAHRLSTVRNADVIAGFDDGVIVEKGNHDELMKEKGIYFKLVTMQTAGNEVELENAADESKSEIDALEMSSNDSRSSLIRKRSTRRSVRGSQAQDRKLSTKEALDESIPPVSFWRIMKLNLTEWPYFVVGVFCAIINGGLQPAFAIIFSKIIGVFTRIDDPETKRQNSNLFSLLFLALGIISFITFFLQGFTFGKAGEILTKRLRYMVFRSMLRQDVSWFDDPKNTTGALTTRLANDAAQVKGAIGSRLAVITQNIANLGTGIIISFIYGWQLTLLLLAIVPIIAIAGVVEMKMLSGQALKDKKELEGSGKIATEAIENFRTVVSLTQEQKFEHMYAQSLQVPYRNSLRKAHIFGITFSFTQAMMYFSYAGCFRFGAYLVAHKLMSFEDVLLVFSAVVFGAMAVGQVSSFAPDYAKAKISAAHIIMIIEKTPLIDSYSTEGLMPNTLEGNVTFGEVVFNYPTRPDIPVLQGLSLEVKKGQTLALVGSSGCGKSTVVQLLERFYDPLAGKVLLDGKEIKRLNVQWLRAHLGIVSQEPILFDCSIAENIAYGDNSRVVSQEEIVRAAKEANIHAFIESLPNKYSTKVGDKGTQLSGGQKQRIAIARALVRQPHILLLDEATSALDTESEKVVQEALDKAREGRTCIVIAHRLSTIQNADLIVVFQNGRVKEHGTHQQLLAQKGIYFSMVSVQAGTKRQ
The target in series [3] is T1, ATP-dependent translocase ABCB1. As to the kind of experiment: (§1) Human MDR1 Pgp inhibitory activity by using standard calcein-AM efflux method with the human leukemia CEM cells. The class given is cell-based, CCRF-CEM.
For series [4], the target named is P-glycoprotein (ABCB1, MDR1) (Homo sapiens, UniProt P08183). The description is as §1. Type of series: cell-based, CCRF-CEM. Particulars: probe calcein-AM.
Chain of P-glycoprotein (ABCB1, MDR1) (P08183 whole entry): as above
Series [5] relates to Saccharomyces cerevisiae. The experiment in a line: Relative antifungal activity (against Saccharomyces cerevisiae) compared to AbA.
Series [6] can be described thus: Antifungal activity was determined by its potency compared with that of AbA. Value is determined as ratio of AbA to the analogue. Type of series: functional. In a few lines: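 Agar dilution MIC against S. cerevisiae ATCC 9763 on Sabouraud–dextrose agar plates containing graded compound concentrations. A loopful of about 5 × 10⁷ cells/mL suspension was streaked on the surface, and plates were incubated at 30 °C for 3 days. MIC was the lowest concentration with no detectable growth. The value is the AbA/analogue activity ratio.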

For series [7], the target named is T1, ATP-dependent translocase ABCB1.

In brackets after ≈: the same amount, converted by molar mass. Square brackets hold non-standard residues; d marks the D form. Peptide text beside a SMILES is read from it. Hmp(2R,3S) = CC[C@H](C)[C@@H](O)C(=O)O; NMeVal(β-OH) = CN[C@H](C(=O)O)C(C)(C)O; NMeF = CN[C@@H](Cc1ccccc1)C(=O)O; NMeV = CN[C@H](C(=O)O)C(C)C

Compound `CC[C@H](C)[C@@H]1NC(=O)[C@@H]2CCCN2C(=O)[C@@H](C)N(C)C(=O)[C@H](Cc2ccc(O)cc2)NC(=O)[C@H](C(C)C)N(C)C(=O)[C@@H]([C@@H](C)CC)OC(=O)[C@H](C(C)(C)O)N(C)C(=O)[C@H](CC(C)C)NC(=O)[C@H](C(C)C)N(C)C1=O` showed an MIC in the series with Saccharomyces cerevisiae [1] of 25 µg/mL (≈ 24 µM). Besides, the “Pgp AbA/analogue ratio” value in series [2] is given as 0.4. In series [3], the IC50 is 5770 nM. In addition, in series [4], the IC20 is 2120 nM.
As for `CC[C@H](C)[C@@H]1NC(=O)[C@@H]2CCCN2C(=O)[C@@H](C)N(C)C(=O)[C@H](CO)NC(=O)[C@H](C(C)C)N(C)C(=O)[C@@H]([C@@H](C)CC)OC(=O)[C@H](C(C)(C)O)N(C)C(=O)[C@H](CC(C)C)NC(=O)[C@H](C(C)C)N(C)C1=O`, in the series on Saccharomyces cerevisiae [1], the MIC was > 25 µg/mL. For the same compound, the “Pgp AbA/analogue ratio” value in series [2] is < 0.1. In the series with Saccharomyces cerevisiae [5], the “antifungal AbA/analogue ratio” value is reported as < 0.016. Further, the IC50 in series [3] was > 31000 nM. Further, the IC20 in series [4] was > 31000 nM.
For the compound `CC[C@@H](C)[C@@H]1NC(=O)[C@@H]2CCCN2C(=O)[C@H](Cc2ccccc2)N(C)C(=O)[C@H](Cc2ccccc2)NC(=O)[C@H](C(C)C)N(C)C(=O)[C@@H]([C@@H](C)CC)OC(=O)CN(C)C(=O)[C@H](CC(C)C)NC(=O)[C@H](C(C)C)N(C)C1=O`, the AbA/analogue ratio in series [6] is reported as <0.016.
As to `CC[C@@H](C)[C@@H]1NC(=O)[C@@H]2CCCN2C(=O)[C@H](Cc2ccccc2)N(C)C(=O)[C@H](Cc2ccccc2)NC(=O)[C@H](C(C)C)N(C)C(=O)[C@@H](C(C)C)OC(=O)[C@H](C(C)(C)O)N(C)C(=O)[C@H](CC(C)C)NC(=O)[C@H](C(C)C)N(C)C1=O`, the “Pgp AbA/analogue ratio” value in series [2] is 2.1. Besides, in the series with Saccharomyces cerevisiae [5], the “antifungal AbA/analogue ratio” value was 1. Further, the IC50 in series [3] was 1100 nM. The IC20 in series [4] was 340 nM.
`CC[C@H](C)[C@@H]1NC(=O)[C@H]2CCCN2C(=O)[C@H](Cc2ccccc2)N(C)C(=O)[C@H](Cc2ccccc2)NC(=O)[C@H](C(C)C)N(C)C(=O)[C@@H]([C@@H](C)CC)OC(=O)[C@H](C(C)(C)O)N(C)C(=O)[C@H](CC(C)C)NC(=O)[C@H](C(C)C)N(C)C1=O` had an MIC with Saccharomyces cerevisiae [1] of 1.6 µg/mL (≈ 1.45 µM). For the same compound, in series [3], the IC50 was > 2700 nM. Also, the IC20 in series [4] is 1360 nM.
`CC[C@H](C)[C@@H]1NC(=O)[C@@H]2CCCN2C(=O)[C@@H](C)N(C)C(=O)[C@H](Cc2ccc(OCC3CCCCC3)cc2)NC(=O)[C@H](C(C)C)N(C)C(=O)[C@@H]([C@@H](C)CC)OC(=O)[C@H](C(C)(C)O)N(C)C(=O)[C@H](CC(C)C)NC(=O)[C@H](C(C)C)N(C)C1=O` returned an MIC in the series with Saccharomyces cerevisiae [1] of 1.6 µg/mL (≈ 1.41 µM). In addition, in series [2], the “Pgp AbA/analogue ratio” value is 1. Further, in the series on Saccharomyces cerevisiae [5], the “antifungal AbA/analogue ratio” value worked out at 0.25. Besides, the IC50 in series [3] is 2110 nM. In addition, the IC20 in series [4] was 640 nM.
For the compound `CC[C@H](C)[C@H]1OC(=O)[C@H](C(C)(C)O)N(C)C(=O)[C@H](CC(C)C)NC(=O)[C@H](C(C)C)N(C)C(=O)[C@H](C(C)C)NC(=O)[C@@H]2CCCN2C(=O)[C@H](Cc2ccccc2)N(C)C(=O)[C@H](Cc2ccccc2)NC(=O)[C@H](C(C)C)N(C)C1=O` (cyclo(F[NMeF]PV[NMeV]L[NMeVal(β-OH)][Hmp(2R,3S)][NMeV])), the MIC in the series with Saccharomyces cerevisiae [1] is 0.4 µg/mL (≈ 0.368 µM). Besides, the “Pgp AbA/analogue ratio” value in series [2] was 1.8. In addition, the IC50 in series [3] was 1290 nM. In addition, the IC20 in series [4] was 410 nM.
Consider `CC[C@@H](C)[C@@H]1NC(=O)[C@@H]2CCCN2C(=O)[C@H](Cc2ccccc2)N(C)C(=O)[C@H](Cc2ccccc2)NC(=O)[C@H](C(C)C)N(C)C(=O)[C@@H]([C@H](C)CC)OC(=O)[C@H](C(C)(C)O)N(C)C(=O)[C@H](CC(C)C)NC(=O)[C@H](C(C)C)N(C)C1=O` [AUREOBASIDIN A], for which the IC50 in series [7] is 2270 nM.

Usually MIC stands for the least concentration at which growth counts as inhibited. In general, IC50 refers to the concentration that gives 50% inhibition. The term IC20 denotes the concentration at which the effect reaches the 20% level.

These data come from ChEMBL document CHEMBL1133762, “Aureobasidins: structure-activity relationships for the inhibition of the human MDR1 P-glycoprotein ABC-transporter” (J Med Chem, 2000).
